Screening results deposited in PubChem by The Scripps Research Institute Molecular Screening Center.
SIAE inh: human SIAE inhibitors, primary screen, biochemical, fluorescence polarization, FP-Rh probe, 1536-well HTS; Sialate O-acetylesterase (Homo sapiens), Q9HAT2; SIAE FP-Rh probe binding; 370,000 compounds, 0.69% hits; AID 1053197, 2014; inhibition, % at 9.66 µM;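 active = inhibition above a cutoff: mean of compounds within the control limits plus 3 SD of those, cut at about 17% in these data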;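 note: 0% = plate median of compound wells and 100% = probe without SIAE protein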
Target sequence (Q9HAT2 whole entry, looked up): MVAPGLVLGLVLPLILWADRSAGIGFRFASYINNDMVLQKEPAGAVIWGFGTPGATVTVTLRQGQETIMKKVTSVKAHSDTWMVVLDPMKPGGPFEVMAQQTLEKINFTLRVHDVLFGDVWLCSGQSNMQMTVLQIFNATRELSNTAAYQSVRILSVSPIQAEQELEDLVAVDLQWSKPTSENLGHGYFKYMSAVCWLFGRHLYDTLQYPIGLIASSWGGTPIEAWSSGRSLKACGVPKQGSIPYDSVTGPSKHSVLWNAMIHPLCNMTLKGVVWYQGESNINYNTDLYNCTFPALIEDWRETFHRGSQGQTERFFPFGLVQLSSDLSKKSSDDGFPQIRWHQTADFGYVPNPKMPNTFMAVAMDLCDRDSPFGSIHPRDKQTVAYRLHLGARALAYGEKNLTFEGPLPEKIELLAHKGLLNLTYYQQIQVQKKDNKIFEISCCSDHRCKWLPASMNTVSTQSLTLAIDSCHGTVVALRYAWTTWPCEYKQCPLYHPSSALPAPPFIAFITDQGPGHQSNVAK
rCAG RNA binder: binders of r(CAG) RNA repeats, primary screen, biochemical, fluorescence; r(CAG) RNA repeat, TO-PRO-1 dye displacement fluorescence; AID 651821, 2012; inhibition, % at 3 µM; 370,000 compounds, 1.3% hits;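 active = inhibition above the plate cutoff, the mean of all test compounds on that plate plus 3 SD, cut at about 35% in these data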;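 note: 0% = DMSO alone and 100% = 100 µM mitoxantrone as full dye displacement; higher means more dye released from RNA so lower well fluorescence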
PRMT1 FP inh: PRMT1 methyltransferase inhibitors, primary screen, biochemical, fluorescence polarization; 370,000 compounds, 1.3% hits; recombinant PRMT1, activity-based probe fluorescence polarization; AID 652257, 2013; Protein arginine N-methyltransferase 1 (Homo sapiens), Q99873; inhibition, % at 2.79 µM;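 active = inhibition above about 21% made by adding two undisclosed values, limit read from the data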
ABHD4 inh: ABHD4 inhibitors, primary screen, biochemical, fluorescence polarization, mouse. 370,000 compounds, 0.54% hits. purified mABHD4, FP-Rh probe fluorescence polarization. AID 720543, 2013. (Lyso)-N-acylphosphatidylethanolamine lipase (Mus musculus), Q8VD66. inhibition, % at 8.92 µM;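 active = inhibition exceeding the mean over every tested compound plus 3 SD, cut at about 30% in these data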;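 note: 0% = plate median of compound wells and 100% = S159A mutant with DMSO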
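assay system = mABHD4 protein | compound dosing = single nominal dose of 8.92 µM, 0.89% DMSO final | read-out basis = percent inhibition of probe binding, normalized to plate controls | schedule = Enzyme–compound pre-incubation 45 min, then probe 60 min, both 25 °C | detection = fluorescence polarization, excitation 525 nm, emission 598 nm, BODIPY TMR filters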
HTRA1 inhibitor: HTRA1 serine protease inhibitors, primary screen, biochemical, fluorescence polarization, HTS; Q92743; recombinant HTRA1, FP-rhodamine activity-based probe; inhibition, % at 5.96 µM; 340,000 compounds, 0.5% hits; in the data active = inhibition above about 36%;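 note: 0% = enzyme with DMSO and 100% = wells lacking enzyme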
TCR-CD3 inh: inhibitors of human TCR-CD3 interaction, primary screen, biochemical, fluorescence, TAMRA-labeled TCR probe; T-cell receptor (TCR); inhibition, % at 9.4 µM; 360,000 compounds, 0.37% hits; AID 651800, 2012; in the data active = inhibition above about 19%;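 note: recombinant mutant TCR 2C K166C tagged with TAMRA read by polarization; 0% = receptor in buffer alone and 100% = receptor with positive control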
rCAG binder conf: small molecules binding CAG repeat RNA – biochemical, fluorescence, confirmation; 4,300 compounds, 70% hits; shares compounds with rCAG RNA binder; inhibition, % at 3 µM; r(CAG) RNA repeat, TO-PRO-1 dye displacement fluorescence;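 active = inhibition above a per-plate cutoff, the mean inhibition of sample wells plus 3 SD, cut at about 35% in these data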;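 note: loss of TO-PRO-1 fluorescence as compound displaces dye from 1x1 AA loop RNA; 0% = DMSO only wells and 100% = 100 µM mitoxantrone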
DNA CAG counter: displacement of TO-PRO-1 from CAG DNA duplex, counter-screen for rCAG RNA repeat binder project, biochemical, fluorescence, TO-PRO-1 dye, d(CAG) DNA oligo. shares compounds with rCAG RNA binder. d(CAG) DNA oligo TO-PRO-1 dye displacement. inhibition, % at 3 µM. 4,300 compounds, 94% hits;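 active = inhibition above its plate's cutoff, the mean test-well inhibition plus 3 SD, cut at about 4.8% in these data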;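 note: 0% = DNA dye mix with DMSO and 100% = 100 µM mitoxantrone; hits displace the dye from DNA and so lower well fluorescence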
Active calls of the source: *; . = not tested or not shown. A selection: hits, their analogues and other compounds. The true share with any hit is near 3.5%.

SMILES | SIAE inh | rCAG RNA binder | PRMT1 FP inh | ABHD4 inh | HTRA1 inhibitor | TCR-CD3 inh | rCAG binder conf | DNA CAG counter
COC(=O)c1cc(-c2ccc(F)c(Cl)c2)c(=O)n2c1CCC2 | -5.3 | -0.7 | -0.9 | 10.8 | . | . | . | .
Cc1ccc2sc(NNC(=O)C3=COCCO3)nc2c1C | 7.8 | 51.0* | 4.8 | -3.3 | 12.8 | 3.9 | 14.3 | 5.8*
COc1cc(/C=C2\C(=N)N3N=C(S(C)(=O)=O)SC3=NC2=O)cc(OC)c1OCCOc1ccc(C)cc1 | -18.5 | 57.1* | 3.5 | 4.9 | -22.1 | 3.1 | 88.2* | 57.5*
COc1ccccc1NC(=O)CCCCCN1C(=O)c2cccc([N+](=O)[O-])c2C1=O | -1.7 | -2.2 | 0.8 | 1.1 | -0.7 | 3.4 | . | .
Cc1nn(-c2ccc(F)cc2)c(Cl)c1/C=C(\CC(=O)O)c1nc2ccccc2s1 | 1.0 | 38.4* | -3.3 | 0.8 | -3.1 | 5.9 | 44.9* | 11.2*
O=C(CCc1ccccc1)N[C@H]1[C@H](OCc2ccccc2)CCC[C@@]12C(=O)N(Cc1ccccc1)c1ccc(-c3ccsc3)cc12 | -11.6 | 7.9 | 7.3 | -11.2 | . | . | . | .
O=S1(=O)c2c(cccc2N2CC[C@@H](O)C2)OCCCN1C1CC1 | 10.1 | 2.3 | -3.4 | 1.2 | . | . | . | .
COc1ccc(Cc2nnc(NS(=O)(=O)c3ccc([N+](=O)[O-])cc3)s2)cc1 | 2.6 | 43.9* | 2.9 | -3.0 | -3.5 | 8.2 | 49.1* | 17.0*
COc1ccccc1Nc1nc2ccccc2n2cnnc12 | -4.0 | 77.2* | -5.2 | 0.8 | -8.9 | -0.2 | 7.0 | 1.4
O=C(CCc1ccccc1)N[C@H]1[C@H](O)CCC[C@@]12C(=O)N(Cc1ccccc1)c1ccc(-c3ccccc3)cc12 | -0.8 | 9.2 | -1.0 | -11.2 | . | . | . | .
COc1cc(CN2c3ccccc3C(=O)CS2(=O)=O)cc(OC)c1 | -0.9 | 47.0* | -2.6 | -23.7 | -25.4 | 1.5 | 15.2 | 8.5*
NNC(=O)C(=O)/C=C1\NC2(CCCC2)Cc2ccccc21 | -11.3 | 1.5 | 2.8 | -12.3 | . | 2.7 | . | .
O=C(O)COc1ccccc1C=NNc1ccc([N+](=O)[O-])cc1S(=O)(=O)Nc1ccc(Cl)cc1 | -11.6 | 88.0* | 13.4 | 5.5 | -45.1 | -2.4 | 90.7* | 69.1*
CCCC[C@H]1C2CC(OC(=O)Nc3ccccc3)C(C2)[C@H]2CCCCN21 (stereo partly specified) | 0.8 | 0.4 | 0.8 | -5.1 | . | . | . | .
CC1(C(=O)NS(=O)(=O)c2ccccc2Cl)CCN1C(=O)C1(c2ccc(Cl)cc2)CC1 (stereo unspecified) | -8.6 | 35.9* | -0.7 | 6.2 | . | -2.1 | 28.5 | 5.1*
